Screening results (PubChem BioAssay)
hK5 inh: human KLK5 protease inhibitors, primary screen, biochemical, 1536-well; recombinant hK5, fluorogenic AMC substrate cleavage; 0.59% of 210,000 active; inhibition, % at 5 µM; Kallikrein-5 (Homo sapiens), Q9Y337;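 active = inhibition of 40% or more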
thrombin 1536: human alpha-thrombin inhibitors, primary screen, counter-screen for coagulation protease inhibitor project, biochemical, 1536-well, fluorogenic AMC substrate; Prothrombin (Homo sapiens), P00734; Boc-VPR-AMC fluorogenic substrate cleavage; inhibition, % at 5 µM; 0.26% of 220,000 active; AID 1046, 2008;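 active = inhibition at or above 40%; inactive = inhibition below 40%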
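Assay system: human alpha-thrombin enzyme. Reagent: Boc-VPR-AMC substrate, 15 µM final. Compound dosing: one concentration per compound, 5 µM, with 0.2% DMSO. Incubation: room-temperature reaction. Technique: AMC fluorescence, 355/460 nm. Measure: % inhibition relative to enzyme controls and enzyme-free blanks.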
EP2 mod: EP2 receptor modulators, cAMP readout, primary screen, cell-based, HTRF cAMP, PGE2 stimulation | Prostaglandin E2 receptor EP2 subtype (Homo sapiens), P43116 | EP2-expressing cells, cAMP HTRF FRET, PGE2 co-stimulation | induction, % at 25 µM | 0.83% of 260,000 active;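 active = compounds whose cAMP rise, as percent of the full-agonist control response, exceeds 60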;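 also: rat C6 glioma line stably carrying human EP2 under a CMV promoter; the protocol text gives 20 µM as final concentration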
PGE2 EP2 inh: human EP2 receptor antagonists, primary screen, TR-FRET cAMP, C6 glioma cells; Prostaglandin E2 receptor EP2 subtype (Homo sapiens), P43116; C6 glioma cells expressing human EP2; cells stimulated with saturating PGE2; inhibition, % at 25 µM; 0.52% of 260,000 active;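 active = percent inhibition above 40 after rounding to a whole number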;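 also: rat C6 glioma host cells with rolipram phosphodiesterase inhibitor present; the protocol text gives 20 µM as final concentration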
FXIa inh 1536: human FXIa protease inhibitors, primary screen, biochemical, 1536-well; purified FXIa, Boc-Glu-Ala-Arg-AMC fluorogenic substrate; Coagulation factor XI (Homo sapiens), P03951; inhibition, % at 5 µM; AID 798, 2007; 0.14% of 220,000 active;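 active = inhibition of at least 40%; inactive = inhibition below 40%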;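 also: fluorescence of freed AMC excited at 355 nm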
Target sequence (P03951 19-387 limits assumed): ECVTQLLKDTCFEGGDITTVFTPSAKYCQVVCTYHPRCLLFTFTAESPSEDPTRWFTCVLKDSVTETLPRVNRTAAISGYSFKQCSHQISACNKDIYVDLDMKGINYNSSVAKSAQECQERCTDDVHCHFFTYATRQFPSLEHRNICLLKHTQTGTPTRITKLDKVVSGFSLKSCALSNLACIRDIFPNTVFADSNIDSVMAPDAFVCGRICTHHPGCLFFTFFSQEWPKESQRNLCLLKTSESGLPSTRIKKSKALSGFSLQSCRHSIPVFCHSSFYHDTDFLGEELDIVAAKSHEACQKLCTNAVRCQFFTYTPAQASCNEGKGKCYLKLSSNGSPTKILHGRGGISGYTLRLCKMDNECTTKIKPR
Target sequence (P03951 388-625 limits assumed): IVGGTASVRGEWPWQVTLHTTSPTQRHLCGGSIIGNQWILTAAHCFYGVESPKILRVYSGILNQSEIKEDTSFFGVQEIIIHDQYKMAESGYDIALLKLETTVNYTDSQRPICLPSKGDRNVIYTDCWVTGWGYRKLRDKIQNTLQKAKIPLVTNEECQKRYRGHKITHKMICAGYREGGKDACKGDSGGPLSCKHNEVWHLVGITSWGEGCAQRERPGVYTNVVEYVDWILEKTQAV
FXIIa inh 1536: human FXIIa protease inhibitors, primary screen, biochemical, 1536-well | purified FXIIa, Boc-QGR-AMC fluorogenic substrate, 2 h | inhibition, % at 5 µM | 0.3% of 220,000 active | AID 800, 2007; in the data active = inhibition above about 40%
EP2 cAMP induct: cAMP induction in EP2, EP4, beta2-AR and parental cells, confirmation, counter-screen for EP2 modulator project, cell-based, five parallel assays, C6 glioma, HEK293 | shares compounds with EP2 mod | cAMP HTRF induction; plus low (about EC15) PGE2 agonist | calls only at 20 µM (by protocol) | 47% of 1,300 active;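 active = cAMP induction above 50% in the main assay while under 30% in all four parallel counter assays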;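 also: rat C6 glioma cells stably expressing human EP2 receptor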
Of the large screens only hits and unclear results are named; the others gave an inactive call (follow-up assays come after a bar, where shown). An excerpt weighted towards active compounds, which were near 2.1% of everything screened.

Cn1c(N2CCNCC2)nc2c1c(=O)[nH]c(=O)n2C	none (no result: hK5 inh, thrombin 1536, FXIa inh 1536, FXIIa inh 1536)
Cc1ccc(NP(=O)(Oc2ccccc2F)Oc2ccccc2F)cc1C	EP2 mod 71 | EP2 cAMP induct inactive
Cc1ccc(C2=CCN(CC(=O)Nc3ccc(N(C)C)cc3)CC2)o1	none (no result: hK5 inh, thrombin 1536, PGE2 EP2 inh, FXIa inh 1536, FXIIa inh 1536)
CN(N=O)c1ccc(O)c(O)c1	EP2 mod 83 (no result: hK5 inh, thrombin 1536, FXIa inh 1536, FXIIa inh 1536) | EP2 cAMP induct inactive
CN(CC(=O)Nc1ccccc1-c1ccccc1)C1CCCCC1	EP2 mod 74 | EP2 cAMP induct inactive
COc1ccccc1CN(CCN(C)C)C(=O)Cc1nc2ccc(C)cc2[nH]1	none (no result: hK5 inh, thrombin 1536, FXIa inh 1536, FXIIa inh 1536)
CCOC(=O)C(C)Oc1cc(C)cc2oc(=O)c3c(c12)CCCC3 (stereo unspecified)	none
CCCc1nc2ccccc2c(=O)n1-c1ccccc1	none (no result: hK5 inh, thrombin 1536, FXIa inh 1536, FXIIa inh 1536)
CCC(=O)O[C@H]1CCC2C3CCC4=CC(=O)CC[C@]4(C)C3CC[C@@]21C (stereo partly specified)	EP2 mod 77 (no result: hK5 inh, thrombin 1536, FXIa inh 1536, FXIIa inh 1536) | EP2 cAMP induct active
O=c1c2ccccc2nc(N2CCCC2)n1-c1ccc(Cl)cc1	EP2 mod 68 | EP2 cAMP induct active
CCc1ccccc1NC(=O)CNC1CCCCC1	none
Cc1cc(OCC(=O)OC(C)C)c2c3c(c(=O)oc2c1)CCCC3	EP2 mod 66 | EP2 cAMP induct active
